Test results reported in ChEMBL document CHEMBL4396885, “Thioether-based 2-aminobenzamide derivatives: Novel HDAC inhibitors with potent in vitro and in vivo antitumor activity” (Eur J Med Chem, 2019).
Blank lines part the entries; values can stand above or below the compound they belong to.

Columns and labels:
A549 [1] = experiment: Cell cycle arrest in human A549 cells assessed as accumulation of cells at S phase at 0.5 uM after 48 hrs by propidium iodide staining-based flow cytometry (reference value: 12.83%); type: functional
A549 [2] = experiment: Induction of apoptosis in human A549 cells assessed as viable cells at 1 uM after 48 hrs by Annexin V-FITC/propidium iodide staining based flow cytometry (reference value: 98%); type: functional; conditions: A549, 48 h, read-out: Activity
Summary of the method: (§1)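 A549 seeded 4×10⁶ cells/well, dosed after 12 h with compound at various concentrations, harvested after 48 h. Resuspended in annexin-binding buffer, stained with Annexin V-FITC and propidium iodide for 15 min in the dark, analysed by flow cytometry; means of three separate experiments.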

A549 [3] = experiment: Induction of apoptosis in human A549 cells assessed as viable cells at 0.5 uM after 48 hrs by Annexin V-FITC/propidium iodide staining based flow cytometry (reference value: 98%); type: functional; conditions: A549, 48 h, read-out: Activity; summary of the method: as §1
HeLa [4] = experiment: Antiproliferative activity against human HeLa cells assessed as decrease in cell viability after 72 hrs by CCK-8 assay; type: functional, cell-based
Summary of the method: (§2)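 Cells grown to 70–85% confluence (A375, A549, HCT116 in RPMI1640; HeLa, SMMC7721 in DMEM; 10% FBS, 37 °C, 5% CO2), seeded 4000/well, dosed after 12 h across a concentration range, incubated 72 h, then CCK-8 for 1 h; absorbance at 450 nm. IC50 as mean ± SD of three separate experiments.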

HeLa [5] = experiment: Antiproliferative activity against human HeLa cells assessed as growth inhibition at 8 uM after 72 hrs by CCK-8 assay relative to control; type: functional; conditions: read-out: GI
A549 [6] = experiment: Induction of apoptosis in human A549 cells assessed as viable cells at 2 uM after 48 hrs by Annexin V-FITC/propidium iodide staining based flow cytometry (reference value: 98%); type: functional; conditions: A549, 48 h, read-out: Activity; summary of the method: as §1
SMMC-7721 [7] = experiment: Antiproliferative activity against human SMMC7721 cells assessed as decrease in cell viability after 72 hrs by CCK-8 assay; type: functional, cell-based; conditions: SMMC-7721, 72 h; summary of the method: as §2
A549 [8] = experiment: Antiproliferative activity against human A549 cells assessed as decrease in cell viability after 72 hrs by CCK-8 assay; type: functional, cell-based; conditions: A549, 72 h; summary of the method: as §2
A549 [9] = experiment: Induction of apoptosis in human A549 cells assessed as early apoptotic cells at 0.5 uM after 48 hrs by Annexin V-FITC/propidium iodide staining based flow cytometry (reference value: 1.19%); type: functional; summary of the method: as §1
A549 [10] = experiment: Cell cycle arrest in human A549 cells assessed as accumulation of cells at G0/G1 phase at 0.5 uM after 48 hrs by propidium iodide staining-based flow cytometry (reference value: 73.35%); type: functional
A549 [11] = experiment: Cell cycle arrest in human A549 cells assessed as accumulation of cells at G2/M phase at 0.5 uM after 48 hrs by propidium iodide staining-based flow cytometry (reference value: 13.62%); type: functional
A549 [12] = experiment: Cell cycle arrest in human A549 cells assessed as accumulation of cells at S phase at 1 uM after 48 hrs by propidium iodide staining-based flow cytometry (reference value: 12.83%); type: functional
A549 [13] = experiment: Induction of apoptosis in human A549 cells assessed as necrotic cells at 0.5 uM after 48 hrs by Annexin V-FITC/propidium iodide staining based flow cytometry (reference value: 0.135%); type: functional; summary of the method: as §1
HCT-116 [14] = experiment: Antiproliferative activity against human HCT116 cells assessed as growth inhibition at 2 uM after 72 hrs by CCK-8 assay relative to control; type: functional; conditions: HCT-116, 72 h, read-out: GI
A549 [15] = experiment: Induction of apoptosis in human A549 cells assessed as early apoptotic cells at 1 uM after 48 hrs by Annexin V-FITC/propidium iodide staining based flow cytometry (reference value: 1.19%); type: functional; summary of the method: as §1
A549 [16] = experiment: Cell cycle arrest in human A549 cells assessed as accumulation of cells at G2/M phase at 2 uM after 48 hrs by propidium iodide staining-based flow cytometry (reference value: 13.62%); type: functional
A-375 [17] = experiment: Antiproliferative activity against human A375 cells assessed as growth inhibition at 2 uM after 72 hrs by CCK-8 assay relative to control; type: functional; conditions: A-375, 72 h, read-out: GI
A549 [18] = experiment: Cell cycle arrest in human A549 cells assessed as accumulation of cells at G0/G1 phase at 2 uM after 48 hrs by propidium iodide staining-based flow cytometry (reference value: 73.35%); type: functional
A549 [19] = experiment: Antiproliferative activity against human A549 cells assessed as growth inhibition at 2 uM after 72 hrs by CCK-8 assay relative to control; type: functional; conditions: A549, 72 h, read-out: GI
A549 [20] = experiment: Cell cycle arrest in human A549 cells assessed as accumulation of cells at G0/G1 phase at 1 uM after 48 hrs by propidium iodide staining-based flow cytometry (reference value: 73.35%); type: functional
HCT-116 [21] = experiment: Antiproliferative activity against human HCT116 cells assessed as growth inhibition at 8 uM after 72 hrs by CCK-8 assay relative to control; type: functional; conditions: HCT-116, 72 h, read-out: GI
A-375 [22] = experiment: Antiproliferative activity against human A375 cells assessed as decrease in cell viability after 72 hrs by CCK-8 assay; type: functional, cell-based; conditions: A-375, 72 h; summary of the method: as §2
A549 [23] = experiment: Antiproliferative activity against human A549 cells assessed as growth inhibition at 8 uM after 72 hrs by CCK-8 assay relative to control; type: functional; conditions: A549, 72 h, read-out: GI
HeLa [24] = experiment: Antiproliferative activity against human HeLa cells assessed as growth inhibition at 2 uM after 72 hrs by CCK-8 assay relative to control; type: functional; conditions: read-out: GI
A549 [25] = experiment: Induction of apoptosis in human A549 cells assessed as late apoptotic cells at 0.5 uM after 48 hrs by Annexin V-FITC/propidium iodide staining based flow cytometry (reference value: 0.637%); type: functional; summary of the method: as §1
A549 [26] = experiment: Induction of apoptosis in human A549 cells assessed as late apoptotic cells at 1 uM after 48 hrs by Annexin V-FITC/propidium iodide staining based flow cytometry (reference value: 0.637%); type: functional; summary of the method: as §1
A549 [27] = experiment: Induction of apoptosis in human A549 cells assessed as early apoptotic cells at 2 uM after 48 hrs by Annexin V-FITC/propidium iodide staining based flow cytometry (reference value: 1.19%); type: functional; summary of the method: as §1
HCT-116 [28] = experiment: Antiproliferative activity against human HCT116 cells assessed as decrease in cell viability after 72 hrs by CCK-8 assay; type: functional, cell-based; conditions: HCT-116, 72 h; summary of the method: as §2
A549 [29] = experiment: Induction of apoptosis in human A549 cells assessed as late apoptotic cells at 2 uM after 48 hrs by Annexin V-FITC/propidium iodide staining based flow cytometry (reference value: 0.637%); type: functional; summary of the method: as §1
A549 [30] = experiment: Cell cycle arrest in human A549 cells assessed as accumulation of cells at S phase at 2 uM after 48 hrs by propidium iodide staining-based flow cytometry (reference value: 12.83%); type: functional
SMMC-7721 [31] = experiment: Antiproliferative activity against human SMMC7721 cells assessed as growth inhibition at 8 uM after 72 hrs by CCK-8 assay relative to control; type: functional; conditions: SMMC-7721, 72 h, read-out: GI
SMMC-7721 [32] = experiment: Antiproliferative activity against human SMMC7721 cells assessed as growth inhibition at 2 uM after 72 hrs by CCK-8 assay relative to control; type: functional; conditions: SMMC-7721, 72 h, read-out: GI
A-375 [33] = experiment: Antiproliferative activity against human A375 cells assessed as growth inhibition at 8 uM after 72 hrs by CCK-8 assay relative to control; type: functional; conditions: A-375, 72 h, read-out: GI
A549 [34] = experiment: Induction of apoptosis in human A549 cells assessed as necrotic cells at 1 uM after 48 hrs by Annexin V-FITC/propidium iodide staining based flow cytometry (reference value: 0.135%); type: functional; summary of the method: as §1
A549 [35] = experiment: Cell cycle arrest in human A549 cells assessed as accumulation of cells at G2/M phase at 1 uM after 48 hrs by propidium iodide staining-based flow cytometry (reference value: 13.62%); type: functional
A549 [36] = experiment: Induction of apoptosis in human A549 cells assessed as necrotic cells at 2 uM after 48 hrs by Annexin V-FITC/propidium iodide staining based flow cytometry (reference value: 0.135%); type: functional; summary of the method: as §1
[37] = Half life in ICR mouse at 4 mg/kg, iv after 0.08 to 24 hrs by LC-MS/MS analysis; type: ADME, organism-based; conditions: in vivo
Summary of the method: (§3)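 Male ICR mice (29.7~37.4 g), single iv dose 4 mg/kg in DMSO:40% SBE-β-CD 20:80 (v/v). Retro-orbital blood at 0.08–24 h into EDTA-K2 tubes; plasma protein-precipitated with acetonitrile containing internal standards, analysed by LC-MS/MS; n=3 per time point; noncompartmental analysis.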

[38] = Volume of distribution at steady state n ICR mouse at 4 mg/kg, iv after 0.08 to 24 hrs by LC-MS/MS analysis; type: ADME, organism-based; conditions: in vivo, read-out: Vdss; summary of the method: as §3
[39] = Clearance in ICR mouse at 4 mg/kg, iv after 0.08 to 24 hrs by LC-MS/MS analysis; type: ADME, organism-based; conditions: in vivo; summary of the method: as §3

IC50 (HeLa [4]): 3.42 µM
IC50 (SMMC-7721 [7]): 8.63 µM
IC50 (A549 [8]): 6.81 µM
IC50 (A-375 [22]): 4.77 µM
IC50 (HCT-116 [28]): 1.57 µM
SMILES: Nc1ccc(F)cc1NC(=O)c1ccc(CNC(=O)/C=C/c2cccnc2)cc1
Activity (A549 [1]): 6.97%
viability at 1 µM (A549 [2]): 89%
viability at 0.5 µM (A549 [3]): 96.5%
inhibition of growth at 8 µM (HeLa [5]): 34.2%
viability at 2 µM (A549 [6]): 91%
Activity (A549 [9]): 2.17%
Activity (A549 [10]): 75.24%
Activity (A549 [11]): 17.79%
Activity (A549 [12]): 7.26%
Activity (A549 [13]): 0.455%
inhibition of growth at 2 µM (HCT-116 [14]): 61.1%
Activity (A549 [15]): 1.01%
Activity (A549 [16]): 15.04%
inhibition of growth at 2 µM (A-375 [17]): 56.5%
Activity (A549 [18]): 75.53%
inhibition of growth at 2 µM (A549 [19]): 21.9%
Activity (A549 [20]): 74.07%
inhibition of growth at 8 µM (HCT-116 [21]): 87.4%
inhibition of growth at 8 µM (A549 [23]): 85.6%
inhibition of growth at 2 µM (HeLa [24]): 20.6%
Activity (A549 [25]): 0.898%
Activity (A549 [26]): 5.25%
Activity (A549 [27]): 3.97%
Activity (A549 [29]): 4.14%
Activity (A549 [30]): 9.43%
inhibition of growth at 8 µM (SMMC-7721 [31]): 71.7%
inhibition of growth at 2 µM (SMMC-7721 [32]): 56.5%
inhibition of growth at 8 µM (A-375 [33]): 71.7%
Activity (A549 [34]): 4.71%
Activity (A549 [35]): 18.67%
Activity (A549 [36]): 0.881%

half-life [37]: 33.6 min
Vd [38]: 2.33 L/kg
clearance [39]: 118 mL/min/kg
SMILES: Nc1ccccc1NC(=O)c1ccc(COc2ccc(F)cc2)cc1
